Results: ChEMBL document CHEMBL3611989, “Discovery and characterization of aryl isonitriles as a new class of compounds versus methicillin- and vancomycin-resistant Staphylococcus aureus” (Eur J Med Chem, 2015)
In brackets after ≈: the same amount, converted by molar mass.

How the values were obtained:
J774 [1] = assay: Cytotoxicity against mouse J774 cells assessed as reduction in cell viability at 64 uM incubated for 2 hrs by MTS assay; format: cell-based; settings: j774, 2 h
Method in brief: (§1)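 Murine J774 macrophages grown in DMEM with 10% FBS at 37 °C, 5% CO2. Compounds were tested in triplicate at 16, 32, 64 and 128 μM for 2 h, with DMSO-matched vehicle controls. MTS reagent was then added and absorbance read at OD490. Viability is given as percent of DMSO-treated cells (mean of triplicate ± standard deviation), compared by paired t-test (P < 0.05).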

Staphylococcus aureus [2] = assay: Antimicrobial activity against methicillin-sensitive Staphylococcus aureus NRS72 assessed as reduction in bacterial growth incubated for 18 to 20 hrs at 37 degC by broth microdilution method; format: functional
Method in brief: (§2)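 Modified CLSI broth microdilution. Bacterial suspension of about 1 × 10^5 CFU/mL in tryptic soy broth. Each agent was added in triplicate to the first row and serially diluted down the plate. Plates were incubated at 37 °C for 18-20 h. MIC was read as the lowest concentration with no visible growth.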

J774 [3] = format: cell-based; settings: mouse, j774, 2 h, 128 µM
Staphylococcus aureus [4] = assay: Antimicrobial activity against methicillin-resistant Staphylococcus aureus NRS119 assessed as reduction in bacterial growth incubated for 18 to 20 hrs at 37 degC by broth microdilution method; format: functional; method in brief: as §2
Staphylococcus aureus [5] = assay: Antimicrobial activity against methicillin-resistant Staphylococcus aureus USA200 assessed as reduction in bacterial growth incubated for 18 to 20 hrs at 37 degC by broth microdilution method; format: functional; method in brief: as §2
Staphylococcus aureus [6] = assay: Antimicrobial activity against vancomycin-resistant Staphylococcus aureus VRS2 assessed as reduction in bacterial growth incubated for 18 to 20 hrs at 37 degC by broth microdilution method; format: functional; method in brief: as §2
Staphylococcus aureus [7] = assay: Antimicrobial activity against methicillin-resistant Staphylococcus aureus USA100 assessed as reduction in bacterial growth incubated for 18 to 20 hrs at 37 degC by broth microdilution method; format: functional; method in brief: as §2
Staphylococcus aureus [8] = assay: Antimicrobial activity against vancomycin-intermediate-resistant Staphylococcus aureus NRS1 assessed as reduction in bacterial growth incubated for 18 to 20 hrs at 37 degC by broth microdilution method; format: functional; method in brief: as §2
Staphylococcus aureus [9] = assay: Antimicrobial activity against methicillin-resistant Staphylococcus aureus USA700 assessed as reduction in bacterial growth incubated for 18 to 20 hrs at 37 degC by broth microdilution method; format: functional; method in brief: as §2
Staphylococcus aureus [10] = assay: Antimicrobial activity against methicillin-resistant Staphylococcus aureus USA500 assessed as reduction in bacterial growth incubated for 18 to 20 hrs at 37 degC by broth microdilution method; format: functional; method in brief: as §2
J774 [11] = assay: Cytotoxicity against mouse J774 cells assessed as reduction in cell viability at 32 uM incubated for 2 hrs by MTS assay; format: cell-based; settings: j774, 2 h; method in brief: as §1
Staphylococcus aureus [12] = assay: Antimicrobial activity against methicillin-resistant Staphylococcus aureus USA300 assessed as reduction in bacterial growth incubated for 18 to 20 hrs at 37 degC by broth microdilution method; format: functional; method in brief: as §2

Compound | Activity (J774 [1]) | MIC (Staphylococcus aureus [2]) [µM] | Activity (J774 [3]) | MIC (Staphylococcus aureus [4]) [µM] | MIC (Staphylococcus aureus [5]) [µM] | MIC (Staphylococcus aureus [6]) [µM] | MIC (Staphylococcus aureus [7]) [µM] | MIC (Staphylococcus aureus [8]) [µM] | MIC (Staphylococcus aureus [9]) [µM] | MIC (Staphylococcus aureus [10]) [µM] | Activity (J774 [11]) | MIC (Staphylococcus aureus [12]) [µM]
[C-]#[N+]c1ccccc1/C=C/c1ccccc1OC | Non-toxic | 8 (≈ 1.88 µg/mL) | Toxic | 16 (≈ 3.76 µg/mL) | 8 (≈ 1.88 µg/mL) | 16 (≈ 3.76 µg/mL) | 8 (≈ 1.88 µg/mL) | 4 (≈ 0.941 µg/mL) | 8 (≈ 1.88 µg/mL) | 8 (≈ 1.88 µg/mL) | Non-toxic | 8 (≈ 1.88 µg/mL)
[C-]#[N+]c1cccc(/C=C/c2ccccn2)c1 |  | 64 (≈ 13.2 µg/mL) |  | 128 (≈ 26.4 µg/mL) | 64 (≈ 13.2 µg/mL) | 128 (≈ 26.4 µg/mL) | 32 (≈ 6.6 µg/mL) | 128 (≈ 26.4 µg/mL) | 64 (≈ 13.2 µg/mL) | 64 (≈ 13.2 µg/mL) |  | 32 (≈ 6.6 µg/mL)
[C-]#[N+]c1ccc(/C=C/c2ccccc2)cc1 | Non-toxic | 4 (≈ 0.821 µg/mL) | Non-toxic | > 128 | 32 (≈ 6.57 µg/mL) | > 128 | 4 (≈ 0.821 µg/mL) | > 128 | 64 (≈ 13.1 µg/mL) | 16 (≈ 3.28 µg/mL) | Non-toxic | 4 (≈ 0.821 µg/mL)
[C-]#[N+]c1ccccc1/C=C(\CCC)c1ccccc1 |  | 16 (≈ 3.96 µg/mL) |  | 32 (≈ 7.91 µg/mL) | 16 (≈ 3.96 µg/mL) | 32 (≈ 7.91 µg/mL) | 16 (≈ 3.96 µg/mL) | 8 (≈ 1.98 µg/mL) | 16 (≈ 3.96 µg/mL) | 16 (≈ 3.96 µg/mL) |  | 32 (≈ 7.91 µg/mL)
N#Cc1ccccc1/C=C/c1ccccc1 |  | > 128 |  | > 128 | > 128 | > 128 | > 128 | > 128 | > 128 | > 128 |  | > 128
[C-]#[N+]c1ccccc1/C=C(\CC)c1ccc(OC)cc1 | Toxic |  | Toxic | > 128 |  | 8 (≈ 2.11 µg/mL) |  | 4 (≈ 1.05 µg/mL) | 4 (≈ 1.05 µg/mL) |  | Non-toxic | 16 (≈ 4.21 µg/mL)
[C-]#[N+]c1ccccc1/C=C/c1cccc(C(F)(F)F)c1 | Non-toxic | 2 (≈ 0.547 µg/mL) | Toxic |  | 4 (≈ 1.09 µg/mL) | 8 (≈ 2.19 µg/mL) | 4 (≈ 1.09 µg/mL) | 2 (≈ 0.547 µg/mL) | 4 (≈ 1.09 µg/mL) |  | Non-toxic | 
[C-]#[N+]c1ccc(C)cc1-c1ccc(C(C)(C)C)cc1 |  | > 128 |  | 64 (≈ 16 µg/mL) | 16 (≈ 3.99 µg/mL) | > 128 | 16 (≈ 3.99 µg/mL) | 4 (≈ 0.997 µg/mL) | 16 (≈ 3.99 µg/mL) | > 128 |  | > 128
[C-]#[N+]c1ccc(/C=C/c2ccncc2)cc1 | Non-toxic | 2 (≈ 0.412 µg/mL) | Toxic |  | 8 (≈ 1.65 µg/mL) | 4 (≈ 0.825 µg/mL) | 8 (≈ 1.65 µg/mL) | 8 (≈ 1.65 µg/mL) | 8 (≈ 1.65 µg/mL) |  | Non-toxic | 
[C-]#[N+]c1cccc(/C=C/c2ccncc2)c1 |  | 64 (≈ 13.2 µg/mL) |  | 32 (≈ 6.6 µg/mL) | 64 (≈ 13.2 µg/mL) | 64 (≈ 13.2 µg/mL) | 32 (≈ 6.6 µg/mL) | 32 (≈ 6.6 µg/mL) | 64 (≈ 13.2 µg/mL) | 64 (≈ 13.2 µg/mL) |  | 32 (≈ 6.6 µg/mL)
[C-]#[N+]c1ccccc1/C=C(\CC)c1cccc(C(F)(F)F)c1 | Toxic | 4 (≈ 1.21 µg/mL) | Toxic |  |  | 8 (≈ 2.41 µg/mL) | 4 (≈ 1.21 µg/mL) | 2 (≈ 0.603 µg/mL) | 2 (≈ 0.603 µg/mL) |  | Non-toxic | > 128
Nc1ccccc1CCc1ccccc1 |  | > 128 |  | > 128 | 32 (≈ 6.31 µg/mL) | > 64 | > 128 | 8 (≈ 1.58 µg/mL) | > 64 | > 64 |  | > 128
CC(=O)NC[C@H]1CN(c2ccc(N3CCOCC3)c(F)c2)C(=O)O1 [LINEZOLID] |  | 2 (≈ 0.675 µg/mL) |  | 64 (≈ 21.6 µg/mL) | 2 (≈ 0.675 µg/mL) | < 1 | < 1 | < 1 | 2 (≈ 0.675 µg/mL) | < 1 |  | 2 (≈ 0.675 µg/mL)
[C-]#[N+]c1ccccc1/C=C/c1ccc([N+](=O)[O-])cc1 | Toxic | 2 (≈ 0.501 µg/mL) | Toxic | 16 (≈ 4 µg/mL) | 4 (≈ 1 µg/mL) | 8 (≈ 2 µg/mL) | 4 (≈ 1 µg/mL) | 4 (≈ 1 µg/mL) |  |  | Toxic | 
CN[C@H](CC(C)C)C(=O)N[C@H]1C(=O)N[C@@H](CC(N)=O)C(=O)N[C@H]2C(=O)N[C@H]3C(=O)N[C@H](C(=O)N[C@H](C(=O)O)c4cc(O)cc(O)c4-c4cc3ccc4O)[C@H](O)c3ccc(c(Cl)c3)Oc3cc2cc(c3O[C@@H]2O[C@H](CO)[C@@H](O)[C@H](O)[C@H]2O[C@H]2C[C@](C)(N)[C@H](O)[C@H](C)O2)Oc2ccc(cc2Cl)[C@H]1O [VANCOMYCIN] |  | < 1 |  |  |  | 128 (≈ 186 µg/mL) | 2 (≈ 2.9 µg/mL) | 8 (≈ 11.6 µg/mL) |  | 4 (≈ 5.8 µg/mL) |  | 
